Laboratory results reported in ChEMBL document CHEMBL1134835, “Analogues of prazosin that bear a benextramine-related polyamine backbone exhibit different antagonism toward alpha1-adrenoreceptor subtypes” (J Med Chem, 2001).

What was measured:
[1] = biological target: T1, Alpha-1B adrenergic receptor (Rattus norvegicus) (UniProt P15823); conditions: Spleen
T1 sequence (whole entry): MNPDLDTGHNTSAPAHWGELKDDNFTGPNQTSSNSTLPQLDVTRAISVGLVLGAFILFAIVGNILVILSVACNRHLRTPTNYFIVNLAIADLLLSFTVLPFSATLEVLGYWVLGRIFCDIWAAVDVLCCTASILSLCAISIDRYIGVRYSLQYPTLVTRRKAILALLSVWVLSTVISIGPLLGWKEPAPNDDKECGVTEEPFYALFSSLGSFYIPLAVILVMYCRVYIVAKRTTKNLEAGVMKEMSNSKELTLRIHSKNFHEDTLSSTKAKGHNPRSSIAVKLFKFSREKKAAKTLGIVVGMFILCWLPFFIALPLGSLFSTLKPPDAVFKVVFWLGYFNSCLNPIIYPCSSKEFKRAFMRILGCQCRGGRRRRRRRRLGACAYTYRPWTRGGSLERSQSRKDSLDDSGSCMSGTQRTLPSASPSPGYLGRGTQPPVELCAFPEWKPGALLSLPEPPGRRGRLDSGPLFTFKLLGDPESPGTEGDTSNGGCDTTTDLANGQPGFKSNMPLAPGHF

[2] = biological target: T2, Alpha-1A adrenergic receptor (Rattus norvegicus) (UniProt P43140)
T2 sequence (whole entry): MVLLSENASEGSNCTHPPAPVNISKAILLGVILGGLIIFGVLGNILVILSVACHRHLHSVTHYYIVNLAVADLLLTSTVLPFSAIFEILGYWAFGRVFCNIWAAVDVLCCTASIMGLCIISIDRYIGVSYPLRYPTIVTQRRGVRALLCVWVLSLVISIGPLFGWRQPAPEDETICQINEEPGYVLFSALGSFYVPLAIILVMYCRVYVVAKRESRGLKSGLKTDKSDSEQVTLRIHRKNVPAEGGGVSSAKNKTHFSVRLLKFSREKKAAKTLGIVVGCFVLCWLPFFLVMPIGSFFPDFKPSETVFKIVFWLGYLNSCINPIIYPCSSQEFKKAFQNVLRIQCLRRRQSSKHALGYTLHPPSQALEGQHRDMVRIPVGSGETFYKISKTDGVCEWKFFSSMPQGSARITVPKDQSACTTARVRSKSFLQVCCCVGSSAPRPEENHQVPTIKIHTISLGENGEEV

[3] = biological target: T3, Alpha-1D adrenergic receptor (Rattus norvegicus) (UniProt P23944); conditions: Thoracic aorta
T3 sequence (whole entry): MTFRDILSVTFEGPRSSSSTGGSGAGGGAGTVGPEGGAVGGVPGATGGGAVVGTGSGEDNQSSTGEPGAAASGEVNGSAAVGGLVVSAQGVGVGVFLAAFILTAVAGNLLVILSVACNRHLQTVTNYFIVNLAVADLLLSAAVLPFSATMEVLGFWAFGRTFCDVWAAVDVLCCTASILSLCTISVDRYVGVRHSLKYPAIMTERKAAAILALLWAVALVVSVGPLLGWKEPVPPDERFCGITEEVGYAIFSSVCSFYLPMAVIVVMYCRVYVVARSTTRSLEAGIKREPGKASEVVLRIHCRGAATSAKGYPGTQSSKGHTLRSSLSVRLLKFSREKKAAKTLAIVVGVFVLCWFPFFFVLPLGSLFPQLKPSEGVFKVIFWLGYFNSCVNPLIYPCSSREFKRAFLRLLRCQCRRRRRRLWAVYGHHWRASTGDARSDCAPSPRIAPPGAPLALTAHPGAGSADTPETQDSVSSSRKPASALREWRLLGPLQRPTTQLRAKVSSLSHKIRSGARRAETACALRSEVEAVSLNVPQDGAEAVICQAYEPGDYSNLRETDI

[4] = biological target: T4, Alpha-1B adrenergic receptor (Rattus norvegicus, UniProt P15823); test: Antagonist affinity [non competitive (irreversible)] at alpha-1B-adrenoceptors on isolated spleen from rat; format: functional, tissue-based
T4 sequence (P15823 whole entry): T1 sequence (whole entry)
How it was run: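 Isolated rat spleen contracted by (-)-phenylephrine, measured isometrically. Cumulative curves run at 30 min intervals, the second taken as control. Antagonist incubated 30 min, washed 30 min, then a new curve. Loss of maximal response expressed as % of control; IC50 estimated from % inhibition vs log molar concentration plots, reported as pIC50 ± SE of n experiments.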

[5] = biological target: T5, Alpha-1A adrenergic receptor (Rattus norvegicus, UniProt P43140); test: Antagonist affinity [non competitive (irreversible)] at alpha-1A-adrenoceptors on isolated prostatic Vas deferens from rat; format: functional
T5 sequence (P43140 whole entry): T2 sequence (whole entry)
How it was run: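 Rat vas deferens prostatic portion, equilibrated 60 min with washes every 15 min, primed twice with 10 µM noradrenaline, then a basal noradrenaline concentration-response curve (solutions with 0.05% Na₂S₂O₅). Antagonist 30 min, then 30 min washing, then a new curve. Maximal-response decrease expressed as % of control; IC50 read graphically from % inhibition vs log molar concentration, given as pIC50 ± SE.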

## COc1cc2nc(N3CCN(C(=O)c4ccc(C)cc4)CC3)nc(N)c2cc1OC
[1]
  pKb: 7.67
[2]
  pKb: 7.96
[3]
  pKb: 8.91

## COc1cc2nc(N3CCN(C(=O)c4ccccc4C(F)(F)F)CC3)nc(N)c2cc1OC
[1]
  pKb: 6.55
[2]
  pKb: 6.43
[3]
  pKb: 8.31

## COc1cc2nc(N3CCN(C(=O)c4ccccc4CNCCCCCCNCCSSCCNCCCCCCNCc4ccccc4C(=O)N4CCN(c5nc(N)c6cc(OC)c(OC)cc6n5)CC4)CC3)nc(N)c2cc1OC
[4]
  IC50: 5.13 µM
[5]
  IC50: 5.01 µM

## COc1ccc(C(=O)N2CCN(c3nc(N)c4cc(OC)c(OC)cc4n3)CC2)cc1
[1]
  pKb: 7.74
[2]
  pKb: 8.46
[3]
  pKb: 8.98

## COc1cc2nc(N3CCN(C(=O)c4ccc(CNCCCCCCNCCCCCCNCCCCCCNCc5ccc(C(=O)N6CCN(c7nc(N)c8cc(OC)c(OC)cc8n7)CC6)cc5)cc4)CC3)nc(N)c2cc1OC
[1]
  pKb: 7.16
[2]
  pKb: 6.97
[3]
  pKb: 7.47

## COc1cc2nc(N3CCN(C(=O)c4ccco4)CC3)nc(N)c2cc1OC
[2]
  pKb: 8.99
[3]
  pKb: 9.71

## COc1cc2nc(N3CCN(C(=O)c4cccc(CNCCCCCCNCCSSCCNCCCCCCNCc5cccc(C(=O)N6CCN(c7nc(N)c8cc(OC)c(OC)cc8n7)CC6)c5)c4)CC3)nc(N)c2cc1OC
[4]
  IC50: 55 µM
[5]
  IC50: 3.89 µM

## COc1cc2nc(N3CCN(C(=O)c4ccccc4)CC3)nc(N)c2cc1OC
[1]
  pKb: 7.44
[2]
  pKb: 7.66
[3]
  pKb: 8.86

## COc1cc2nc(N3CCN(C(=O)c4ccc(CNCCCCCCNCCSSCCNCCCCCCNCc5ccc(C(=O)N6CCN(c7nc(N)c8cc(OC)c(OC)cc8n7)CC6)cc5)cc4)CC3)nc(N)c2cc1OC
[4]
  IC50: 41.7 µM
[5]
  IC50: 2 µM

## COc1cc2nc(N3CCN(C(=O)c4cccc(C(F)(F)F)c4)CC3)nc(N)c2cc1OC
[1]
  pKb: 7.16
[2]
  pKb: 7.49
[3]
  pKb: 8.38

## COc1cccc(C(=O)N2CCN(c3nc(N)c4cc(OC)c(OC)cc4n3)CC2)c1
[1]
  pKb: 7.84
[2]
  pKb: 7.87
[3]
  pKb: 7.46

## COc1cc2nc(N(C)CCCCCCN(C)C(=O)c3cccc(CNCCCCCCNCCSSCCNCCCCCCNCc4cccc(C(=O)N(C)CCCCCCN(C)c5nc(N)c6cc(OC)c(OC)cc6n5)c4)c3)nc(N)c2cc1OC
[4]
  IC50: 1.74 µM
[5]
  IC50: 0.0457 µM

## COc1cc2nc(N3CCN(C(=O)c4ccccc4C=O)CC3)nc(N)c2cc1OC
[1]
  pKb: 6.5
[2]
  pKb: 6.94
[3]
  pKb: 7.56

## COc1cc2nc(N3CCN(C(=O)c4ccc(C(F)(F)F)cc4)CC3)nc(N)c2cc1OC
[1]
  pKb: 7.45
[2]
  pKb: 7.43
[3]
  pKb: 8.31

## COc1cc2nc(N3CCN(C(=O)c4ccccc4C)CC3)nc(N)c2cc1OC
[1]
  pKb: 7.33
[2]
  pKb: 6.97
[3]
  pKb: 7.99

## COc1cc2nc(N(C)CCCCCCN(C)C(=O)c3ccccc3CNCCCCCCNCCCCCCNCCCCCCNCc3ccccc3C(=O)N(C)CCCCCCN(C)c3nc(N)c4cc(OC)c(OC)cc4n3)nc(N)c2cc1OC
[1]
  pKb: 7.22
[2]
  pKb: 8.17
[3]
  pKb: 8.47

## COc1cc2nc(N(C)CCCCCCN(C)C(=O)c3ccccc3CNCCCCCCNCCSSCCNCCCCCCNCc3ccccc3C(=O)N(C)CCCCCCN(C)c3nc(N)c4cc(OC)c(OC)cc4n3)nc(N)c2cc1OC
[4]
  IC50: 1.86 µM
[5]
  IC50: 1.86 µM

## COc1cc2nc(N3CCN(C(=O)c4cccc(C=O)c4)CC3)nc(N)c2cc1OC
[1]
  pKb: 6.92
[2]
  pKb: 7.79
[3]
  pKb: 8.07

## COc1cc2nc(N(C)CCCCCCN(C)C(=O)c3ccc(CNCCCCCCNCCSSCCNCCCCCCNCc4ccc(C(=O)N(C)CCCCCCN(C)c5nc(N)c6cc(OC)c(OC)cc6n5)cc4)cc3)nc(N)c2cc1OC
[4]
  IC50: 2.14 µM
[5]
  IC50: 4.68 µM

## COc1cc2nc(N3CCN(C(=O)c4ccccc4CNCCCCCCNCCCCCCNCCCCCCNCc4ccccc4C(=O)N4CCN(c5nc(N)c6cc(OC)c(OC)cc6n5)CC4)CC3)nc(N)c2cc1OC
[1]
  pKb: 6.8
[2]
  pKb: 7.74
[3]
  pKb: 7.94

## COc1cc2nc(N(C)CCCCCCN(C)C(=O)c3ccc(CNCCCCCCNCCCCCCNCCCCCCNCc4ccc(C(=O)N(C)CCCCCCN(C)c5nc(N)c6cc(OC)c(OC)cc6n5)cc4)cc3)nc(N)c2cc1OC
[1]
  pKb: 7.56
[2]
  pKb: 8.53
[3]
  pKb: 7.9

## COc1cc2nc(N3CCN(C(=O)c4ccccc4OC)CC3)nc(N)c2cc1OC
[1]
  pKb: 6.77
[2]
  pKb: 7.34
[3]
  pKb: 7.76

## COc1cc2nc(N(C)CCCCCCN(C)C(=O)c3cccc(CNCCCCCCNCCCCCCNCCCCCCNCc4cccc(C(=O)N(C)CCCCCCN(C)c5nc(N)c6cc(OC)c(OC)cc6n5)c4)c3)nc(N)c2cc1OC
[1]
  pKb: 7.41
[2]
  pKb: 8.48
[3]
  pKb: 9.3

## COc1cc2nc(N3CCN(C(=O)c4cccc(C)c4)CC3)nc(N)c2cc1OC
[1]
  pKb: 8.12
[2]
  pKb: 8.49
[3]
  pKb: 9.12

## COc1cc2nc(N3CCN(C(=O)c4ccc(C=O)cc4)CC3)nc(N)c2cc1OC
[1]
  pKb: 6.95
[2]
  pKb: 7.59
[3]
  pKb: 8.38

## COc1cc2nc(N3CCN(C(=O)c4cccc(CNCCCCCCNCCCCCCNCCCCCCNCc5cccc(C(=O)N6CCN(c7nc(N)c8cc(OC)c(OC)cc8n7)CC6)c5)c4)CC3)nc(N)c2cc1OC
[1]
  pKb: 6.5
[2]
  pKb: 7.29
[3]
  pKb: 7.43
